From ChEMBL document CHEMBL1914366, “Bioassay-guided identification of an anti-inflammatory prenylated acylphloroglucinol from Melicope ptelefolia and molecular insights into its interaction with 5-lipoxygenase” (Bioorg Med Chem, 2011)
Values belong to the compound of their own block, whether it stands above or below them. Calls of active or inactive are those of the source. The calls are words filed in the database; no cut-off is given here.

How the values were obtained:
[1] = system: Radical scavenging activity; experiment: Antioxidant activity assessed as DPPH radical scavenging activity; type: functional
Summary of the method: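 DPPH radical scavenging run by a previously published method, with quercetin as positive control; triplicate tests, with absorbances averaged before calculating activity.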

[2] = target: T1, Prostaglandin G/H synthase 1 (Homo sapiens, UniProt P23219); experiment: Inhibition of COX1 in human platelets assessed as inhibition of conversion of arachidonic acid to PGE2 preincubated for 15 mins before substrate addition measured after 15 mins by enzyme immunoassay
Summary of the method: (§1)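 Human platelets (5 × 10^7/ml) in HBSS (15 mM, pH 7.4) were incubated with compound or vehicle for 15 min at 37 °C. Arachidonic acid (100 µM) was added for 15 min and the reaction was stopped with 1 N HCl. PGE2 was measured by EIA. The assay was run by a contract laboratory.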

[3] = target: T2, Polyunsaturated fatty acid 5-lipoxygenase (Homo sapiens, UniProt P09917); experiment: Inhibition of human 5-LOX in human peripheral blood mononuclear leukocytes assessed as inhibition of calymycin A23187-stimulated LTB4 production preincubated for 15 mins before stimulation measured after 15 mins by enzyme immunoassay
T2 sequence (P09917 whole entry): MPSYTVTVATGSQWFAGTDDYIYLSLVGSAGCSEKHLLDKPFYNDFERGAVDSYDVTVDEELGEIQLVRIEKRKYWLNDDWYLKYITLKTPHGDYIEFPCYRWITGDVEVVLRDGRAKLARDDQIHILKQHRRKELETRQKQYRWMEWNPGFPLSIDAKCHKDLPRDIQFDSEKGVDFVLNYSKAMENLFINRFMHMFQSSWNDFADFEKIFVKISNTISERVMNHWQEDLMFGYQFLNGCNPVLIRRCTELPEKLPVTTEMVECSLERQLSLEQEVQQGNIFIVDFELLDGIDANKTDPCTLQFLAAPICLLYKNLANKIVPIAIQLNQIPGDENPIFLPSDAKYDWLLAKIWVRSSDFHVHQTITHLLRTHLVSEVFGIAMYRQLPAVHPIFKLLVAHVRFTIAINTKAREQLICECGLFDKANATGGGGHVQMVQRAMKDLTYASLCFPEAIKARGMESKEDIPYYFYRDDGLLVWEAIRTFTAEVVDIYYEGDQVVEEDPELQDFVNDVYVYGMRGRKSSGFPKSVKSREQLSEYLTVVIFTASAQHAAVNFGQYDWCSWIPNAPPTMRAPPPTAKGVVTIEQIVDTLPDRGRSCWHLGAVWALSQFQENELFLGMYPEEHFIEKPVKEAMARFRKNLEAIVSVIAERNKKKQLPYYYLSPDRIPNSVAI
Summary of the method: (§2)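 Human peripheral blood mononuclear leukocytes (5 × 10^6 cells/ml) in HBSS were preincubated with compound or vehicle for 15 min at 37 °C. Calcimycin (A23187, 30 µM) was added for a further 15 min and the reaction was stopped with 1 N HCl. LTB4 was quantified by EIA. The assay was run by a contract laboratory.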

[4] = target: T3, Prostaglandin G/H synthase 2 (Homo sapiens) (UniProt P35354); experiment: Inhibition of human recombinant COX2 expressed in insect Sf21 cells assessed as inhibition of conversion of arachidonic acid to PGE2 at 0.1 uM preincubated for 15 mins before substrate addition measured after 5 mins by enzyme immunoassay
T3 sequence (whole entry): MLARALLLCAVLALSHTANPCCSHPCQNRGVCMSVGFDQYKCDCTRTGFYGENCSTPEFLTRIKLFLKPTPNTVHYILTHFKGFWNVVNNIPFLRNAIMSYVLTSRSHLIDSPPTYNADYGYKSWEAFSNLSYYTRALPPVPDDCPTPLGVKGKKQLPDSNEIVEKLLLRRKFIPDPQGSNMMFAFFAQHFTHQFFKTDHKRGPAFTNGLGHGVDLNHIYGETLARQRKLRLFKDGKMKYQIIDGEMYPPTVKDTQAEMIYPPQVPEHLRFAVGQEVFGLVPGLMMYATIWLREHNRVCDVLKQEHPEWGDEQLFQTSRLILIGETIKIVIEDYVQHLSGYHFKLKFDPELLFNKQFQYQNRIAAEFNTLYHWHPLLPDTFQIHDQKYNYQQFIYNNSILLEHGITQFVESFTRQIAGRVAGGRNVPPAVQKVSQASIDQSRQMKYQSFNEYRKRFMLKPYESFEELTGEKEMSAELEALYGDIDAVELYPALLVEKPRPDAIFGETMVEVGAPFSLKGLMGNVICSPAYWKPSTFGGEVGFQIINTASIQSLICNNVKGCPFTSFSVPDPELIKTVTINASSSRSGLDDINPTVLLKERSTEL
Summary of the method: (§3)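 Human recombinant COX-2 expressed in Sf21 cells (0.11 U) was preincubated with compound or vehicle, 1 mM reduced GSH, 500 µM phenol and 1 µM hematin in Tris-HCl (100 mM, pH 7.7) for 15 min at 37 °C. Arachidonic acid (0.3 mM) was added for 5 min and the reaction was stopped with 1 N HCl. After centrifugation, PGE2 was measured by EIA.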

[5] = target: T1, Prostaglandin G/H synthase 1; experiment: Inhibition of COX1 in human platelets assessed as inhibition of conversion of arachidonic acid to PGE2 at 1 uM preincubated for 15 mins before substrate addition measured after 15 mins by enzyme immunoassay; summary of the method: as §1
[6] = target: T4, Polyunsaturated fatty acid 5-lipoxygenase (Mus musculus, UniProt P48999); experiment: (§4) Inhibition of 5-LOX in calcium ionophore A23187-stimulated NMRI mouse macrophage assessed as inhibition of LTC4 production preincubated for 60 mins before stimulation measured after 2 hrs by ELISA
T4 sequence (P48999 whole entry): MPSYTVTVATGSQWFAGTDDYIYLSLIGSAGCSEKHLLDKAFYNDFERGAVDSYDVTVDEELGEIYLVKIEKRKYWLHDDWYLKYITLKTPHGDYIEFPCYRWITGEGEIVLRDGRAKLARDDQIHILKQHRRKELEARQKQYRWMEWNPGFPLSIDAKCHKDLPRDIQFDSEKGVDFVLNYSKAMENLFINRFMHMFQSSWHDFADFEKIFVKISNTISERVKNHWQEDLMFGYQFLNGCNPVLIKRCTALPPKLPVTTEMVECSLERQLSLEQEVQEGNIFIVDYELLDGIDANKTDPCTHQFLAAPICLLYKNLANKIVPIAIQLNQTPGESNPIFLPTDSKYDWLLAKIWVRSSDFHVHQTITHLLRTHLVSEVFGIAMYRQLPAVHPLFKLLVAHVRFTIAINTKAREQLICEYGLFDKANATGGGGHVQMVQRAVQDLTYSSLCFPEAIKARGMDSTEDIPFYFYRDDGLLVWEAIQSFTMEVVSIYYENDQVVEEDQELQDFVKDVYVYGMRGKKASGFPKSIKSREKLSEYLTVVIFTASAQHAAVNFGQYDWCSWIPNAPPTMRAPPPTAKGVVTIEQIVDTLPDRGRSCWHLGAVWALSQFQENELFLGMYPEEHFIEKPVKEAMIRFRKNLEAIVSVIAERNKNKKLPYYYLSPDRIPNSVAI
Summary of the method: (§5)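 Male NMRI mice (20 ± 5 g) were given 1 ml thioglycolate ip and peritoneal macrophages were lavaged with PBS 3 days later. Cells were adhered overnight at 5 × 10^5 cells/well and then moved to serum-free DMEM. Compound was added for 60 min at 37 °C, then A23187 to a final 10^-6 M for 2 h. Supernatant cysLTs were measured by ELISA against a standard curve. Values are mean ± S.D., mostly triplicate, compared by unpaired t-test.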

[7] = target: T5, Polyunsaturated fatty acid 5-lipoxygenase (Mus musculus) (UniProt P48999); experiment: as §4; summary of the method: as §5
T5 sequence (whole entry): T4 sequence (P48999 whole entry)

[8] = Metal chelating activity of the compound assessed as formation of iron complex in PBS at pH 7.4 at 50 uM after 10 secs by UV-vis spectrometry in presence of 100 uM FeSO4; type: functional
Summary of the method: (§6)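 Compound was taken from a 1 mM methanol stock and diluted to 50 µM in PBS (10 mM, pH 7.4). Salt solution (CuSO4, FeCl3 or FeSO4) was added at 50 or 100 µM. Absorption spectra from 200–600 nm were recorded after 10 s and compared with the compound alone.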

[9] = Inhibition of soybean 15-LOX type 1-B assessed as inhibition of conversion of linoleic acid to (9Z,11E)-(13S)-13-hydroperoxyoctadeca-9,11-dienoate preincubated for 10 mins before substrate addition measured after 6 mins by spectrophotometry; parameters: species or system Glycine max
Summary of the method: (§7)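 Soybean lipoxygenase type I-B (80 U/well) in sodium phosphate buffer (100 mM, pH 8.0) was incubated with sample in MeOH for 10 min at 25 °C. Linoleic acid was then added and A234 was followed for 6 min. Samples were run in triplicate. Pure compounds were screened at a final 25 µg/mL.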

[10] = target: T6, Polyunsaturated fatty acid 5-lipoxygenase (Homo sapiens) (UniProt P09917); experiment: Inhibition of human 5-LOX in human peripheral blood mononuclear leukocytes assessed as inhibition of calymycin A23187 stimulated LTB4 production at 10 uM preincubated for 15 mins before stimulation measured after 15 mins by enzyme immunoassay; summary of the method: as §2
T6 sequence (whole entry): T2 sequence (P09917 whole entry)

[11] = target: T3, Prostaglandin G/H synthase 2 (Homo sapiens); experiment: Inhibition of human recombinant COX2 expressed in insect Sf21 cells assessed as inhibition of conversion of arachidonic acid to PGE2 at 10 nM preincubated for 15 mins before substrate addition measured after 5 mins by enzyme immunoassay; summary of the method: as §3
[12] = Metal chelating activity of the compound assessed as formation of copper complex in PBS at pH 7.4 at 50 uM after 10 secs by UV-vis spectrometry in presence of 100 uM CuSO4; type: functional; summary of the method: as §6
[13] = target: T6, Polyunsaturated fatty acid 5-lipoxygenase (Homo sapiens); experiment: Inhibition of human 5-LOX in human peripheral blood mononuclear leukocytes assessed as inhibition of calymycin A23187 stimulated LTB4 production at 1 uM preincubated for 15 mins before stimulation measured after 15 mins by enzyme immunoassay; summary of the method: as §2
[14] = target: T1, Prostaglandin G/H synthase 1; experiment: Inhibition of COX1 in human platelets assessed as inhibition of conversion of arachidonic acid to PGE2 at 10 uM preincubated for 15 mins before substrate addition measured after 15 mins by enzyme immunoassay; summary of the method: as §1
[15] = Metal chelating activity of the compound assessed as formation of iron complex in PBS at pH 7.4 at 50 uM after 10 secs by UV-vis spectrometry in presence of 100 uM FeCl3; type: functional; summary of the method: as §6
[16] = target: T6, Polyunsaturated fatty acid 5-lipoxygenase (Homo sapiens); experiment: Inhibition of human 5-LOX in human peripheral blood mononuclear leukocytes assessed as inhibition of calymycin A23187 stimulated LTB4 production at 0.1 uM preincubated for 15 mins before stimulation measured after 15 mins by enzyme immunoassay; summary of the method: as §2
[17] = target: T3, Prostaglandin G/H synthase 2 (Homo sapiens); experiment: Inhibition of human recombinant COX2 expressed in insect Sf21 cells assessed as inhibition of conversion of arachidonic acid to PGE2 at 10 uM preincubated for 15 mins before substrate addition measured after 5 mins by enzyme immunoassay; summary of the method: as §3
[18] = target: T3, Prostaglandin G/H synthase 2 (Homo sapiens); experiment: Inhibition of human recombinant COX2 expressed in insect Sf21 cells assessed as inhibition of conversion of arachidonic acid to PGE2 at 1 uM preincubated for 15 mins before substrate addition measured after 5 mins by enzyme immunoassay; summary of the method: as §3
[19] = target: T1, Prostaglandin G/H synthase 1; experiment: Inhibition of COX1 in human platelets assessed as inhibition of conversion of arachidonic acid to PGE2 at 0.1 uM preincubated for 15 mins before substrate addition measured after 15 mins by enzyme immunoassay; summary of the method: as §1
[20] = target: T6, Polyunsaturated fatty acid 5-lipoxygenase (Homo sapiens); experiment: Inhibition of human 5-LOX in human peripheral blood mononuclear leukocytes assessed as inhibition of calymycin A23187 stimulated LTB4 production at 10 nM preincubated for 15 mins before stimulation measured after 15 mins by enzyme immunoassay; summary of the method: as §2
[21] = target: T7, Prostaglandin G/H synthase 2 (Homo sapiens, UniProt P35354); experiment: Inhibition of human recombinant COX2 expressed in insect Sf21 cells assessed as inhibition of conversion of arachidonic acid to PGE2 preincubated for 15 mins before substrate addition measured after 5 mins by enzyme immunoassay; summary of the method: as §3
T7 sequence (P35354 whole entry): T3 sequence (whole entry)

[22] = Cytotoxicity against NMRI mouse macrophages by MTT assay; type: cell-based; conditions: macrophage
Summary of the method: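 Macrophages from the 5-LOX assay wells were used after supernatant collection. Cells received MTT (5 mg/ml in PBS, 20 µl/well) for 4 h at 37 °C, then the formazan was dissolved in DMSO and absorbance was read at 550 nm. Values are mean ± S.D., mostly from triplicate determinations.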

[23] = target: T1, Prostaglandin G/H synthase 1; experiment: Inhibition of COX1 in human platelets assessed as inhibition of conversion of arachidonic acid to PGE2 at 10 nM preincubated for 15 mins before substrate addition measured after 15 mins by enzyme immunoassay; summary of the method: as §1
[24] = system: Glycine max; experiment: Inhibition of soybean 15-LOX type 1-B assessed as inhibition of conversion of linoleic acid to (9Z,11E)-(13S)-13-hydroperoxyoctadeca-9,11-dienoate at 25 ug/ml preincubated for 10 mins before substrate addition measured after 6 mins by spectrophotometry; summary of the method: as §7

T1 sequence (P23219 whole entry): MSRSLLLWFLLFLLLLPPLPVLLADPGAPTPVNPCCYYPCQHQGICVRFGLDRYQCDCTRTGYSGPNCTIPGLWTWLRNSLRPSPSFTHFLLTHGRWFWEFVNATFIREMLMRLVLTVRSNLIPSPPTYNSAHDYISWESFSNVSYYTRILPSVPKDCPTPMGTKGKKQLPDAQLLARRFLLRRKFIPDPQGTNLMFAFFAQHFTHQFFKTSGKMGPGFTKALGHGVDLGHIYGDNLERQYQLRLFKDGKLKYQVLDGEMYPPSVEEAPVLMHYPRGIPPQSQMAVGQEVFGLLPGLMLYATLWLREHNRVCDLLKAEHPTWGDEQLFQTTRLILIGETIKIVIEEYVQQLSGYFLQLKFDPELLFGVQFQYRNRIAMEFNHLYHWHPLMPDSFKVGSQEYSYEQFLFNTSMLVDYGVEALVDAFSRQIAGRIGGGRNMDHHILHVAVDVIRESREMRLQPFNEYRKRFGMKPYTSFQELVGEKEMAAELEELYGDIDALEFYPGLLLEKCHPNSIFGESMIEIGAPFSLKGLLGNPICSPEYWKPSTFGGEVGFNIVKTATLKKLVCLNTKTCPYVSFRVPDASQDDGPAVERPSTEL

Compound: O=c1c(O)c(-c2ccc(O)c(O)c2)oc2cc(O)cc(O)c12 [QUERCETIN]
IC50 [1]: 6.91 µM

IC50 [2]: 6.9 µM | IC50 [3]: 0.42 µM | inhibition [4]: 28% | inhibition [5]: -9% | IC50 [6]: 1.8 µM | inhibition [7]: Dose-dependent effect | IC50 [9]: 20.4 µM | inhibition [10]: 102% | inhibition [11]: 14% | inhibition [13]: 75% | IC50 [1]: 46 µM | inhibition [14]: 91% | inhibition [16]: 13% | inhibition [17]: 100% | inhibition [18]: 60% | inhibition [19]: -1% | inhibition [20]: 6% | IC50 [21]: 0.4 µM | inhibition [23]: -5%
Compound: CC(=O)c1c(O)cc(O)c(C/C=C(\C)CCC=C(C)C)c1O
Activity [8]: inactive | Activity [12]: inactive | Activity [15]: inactive | Activity [22]: Non-toxic

inhibition [24]: 88.8% | IC50 [9]: 9.82 µM
Compound: CC(Cc1ccc(O)c(O)c1)C(C)Cc1ccc(O)c(O)c1 (stereo unspecified) [NORDIHYDROGUAIARETIC ACID]
